From PubChem BioAssay
WT yeast gro inh: growth inhibition of WT yeast, mitochondrial fusion screen. AID 1362. 2.1% of 190,000 active. inhibition, % at 10 µM. mitochondrial fusion phenotypic screen, WT strain; in the data active = inhibition above about 58%; tested in S. cerevisiae
RAM inhibit: yeast RAM network inhibition; S. cerevisiae dse1pr::URA3 reporter, 5-FOA growth OD615, 2 d; analog-sensitive cbk1-as2 kinase mutant strain; inhibition, % at 50 µM; 1.8% of 190,000 active; AID 868;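 active = inhibition above a set limit, 3 SD over mean compound inhibition, cut at about 8.4% in these data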;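 also: 0% = DMSO-only wells with no growth and 100% = 10 µM 1-NA-PP1 full growth; inhibition rescues growth on 5-FOA so higher OD means more RAM inhibition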
ABCB1 block: human ABCB1 inhibition, ABCG2 as counter-screen | P08183 | CCRF-Adr cells, JC-1 efflux, flow cytometry | inhibition, % at 6.6 µM | 0.067% of 190,000 active; in the data active = inhibition above about 40%;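 also: 0% = vehicle and 100% = reference inhibitor; higher value means more JC-1 retained so stronger ABCB1 efflux block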
L major viab: Leishmania major promastigote growth inhibition | AID 1063 | inhibition, % at 10 µM | Leishmania major promastigotes, resazurin fluorescence viability | 9% of 200,000 active; in the data active = inhibition above about 50%;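 also: promastigotes grown with compound for 44 hours at 28 °C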
ABCG2 block: inhibitors of human ABCG2 transporter, ABCB1 counter-screen. IgMXP3 cells, JC-1 efflux, flow cytometry. Q9UNQ0. 0.1% of 190,000 active. inhibition, % at 6.6 µM;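 active = inhibition above 80%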;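 also: 0% = DMSO and 100% = nicardipine control wells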
Target sequence (Q9UNQ0 whole entry, looked up): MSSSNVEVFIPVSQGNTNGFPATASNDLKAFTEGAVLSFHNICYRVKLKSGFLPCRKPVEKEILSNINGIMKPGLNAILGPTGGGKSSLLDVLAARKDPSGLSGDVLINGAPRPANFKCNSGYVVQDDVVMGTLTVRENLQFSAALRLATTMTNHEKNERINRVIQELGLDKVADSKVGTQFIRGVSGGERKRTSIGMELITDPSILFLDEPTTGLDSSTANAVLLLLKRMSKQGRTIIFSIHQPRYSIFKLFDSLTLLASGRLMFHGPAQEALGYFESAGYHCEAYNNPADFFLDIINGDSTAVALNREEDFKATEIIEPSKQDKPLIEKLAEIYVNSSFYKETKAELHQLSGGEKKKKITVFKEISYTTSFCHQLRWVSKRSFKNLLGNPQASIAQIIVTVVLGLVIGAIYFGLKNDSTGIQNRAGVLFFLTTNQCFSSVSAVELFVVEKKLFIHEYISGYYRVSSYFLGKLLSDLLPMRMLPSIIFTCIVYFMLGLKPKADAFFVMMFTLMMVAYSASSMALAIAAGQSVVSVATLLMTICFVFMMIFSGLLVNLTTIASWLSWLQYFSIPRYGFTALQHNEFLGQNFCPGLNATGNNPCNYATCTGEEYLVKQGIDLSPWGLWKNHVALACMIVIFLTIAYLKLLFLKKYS
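Assay system – ABCG2 IgMXP3 and barcoded ABCB1 CCRF-Adr cell mix · Input – 3 million cells/mL in well · Reagent – JC-1 fluorescent substrate · Compound – single test compound dose, 6.6 µM final · Timing – 10 min exposure at 25 °C with rotation, no wash · Detection – flow cytometry of retained JC-1 fluorescence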
* = called active by the depositor; · = not tested or not shown. A selection: hits, their analogues and other compounds. The true share with any hit is near 12%.

SMILES	WT yeast gro inh	RAM inhibit	ABCB1 block	L major viab	ABCG2 block
CCN(CC)c1ccc(/C=N/NC(=O)c2cccc(S(=O)(=O)Nc3ccccc3OC)c2)cc1	9	2	0	19	4
O=C(c1nc2ccccn2c1CN1CCC(Cc2ccccc2)CC1)N1CCCC1	13	2	1	69*	1
Oc1ccccc1/C=N/n1c2ccccc2c2ccccc21	-14	9.7*	1	-6	4
C=CCNC(=S)NNC(=O)c1ccc(OCCC)cc1	-17	0	0	4	2
Cn1nc(C(=O)NNC(=O)COc2ccccc2)c2ccccc2c1=O	5	0	1	55*	32
O=C(COC(=O)c1cncc(Br)c1)NCCC1=CCCCC1	-8	2	0	0	1
Cc1ccc2c(Cl)cc(Cl)c(OCC(=O)NC(C)(C)C)c2n1	56	-1	1	6	4
O=C(C[n+]1cn(C(F)F)c2ccccc21)c1ccc(OC(F)F)cc1	71*	3	0	-5	-2
Cc1ccc(N(CCC#N)C(=O)CN2C(=O)NC(Cc3ccccc3)C2=O)cc1 (configuration not stated)	14	6	0	-7	0
CCC(=O)Nc1nc(-c2cc([N+](=O)[O-])cs2)cs1	10	4	1	90*	1
O=C(Nc1ccc(N2CCCC2)c(S(=O)(=O)Nc2cccc(C(F)(F)F)c2)c1)c1cccs1	25	3	0	92*	-7
CC1(C)CC(=O)C2=C(C1)Nc1ncnn1C2c1cccs1 (configuration not stated)	6	0	1	-1	2
CCCc1cc2c(cc1NC(=O)c1ccc(C)cc1)OCO2	-4	2	0	1	2
O=C(COc1ccc(S(=O)(=O)NC2CCCCC2)cc1)NCCC1=CCCCC1	-4	3	2	59*	4
COC(=O)c1c(NC(=S)Nc2ccc(C(=O)N3CCOCC3)cc2)sc2c1CCC2	-15	7	1	-7	3
COc1cccc(NC2=Nc3cccc4cccc2c34)c1	-18	2	0	38	5
CCC(=C(c1ccc(OC)cc1)c1ccc(OC)cc1)c1cn(CC(O)CN(CCO)CCO)c2ccccc12 (configuration not stated)	98*	-2	1	69*	2
CN1CCN(c2ncnc3c2[nH]c2ccc(F)cc23)CC1	12	2	1	13	5
COc1cccc(OCCCCCCN2CCOCC2)c1	12	1	2	100*	5
O=C1C2=C(Nc3ccccc3SC2c2ccco2)c2ccccc21 (configuration not stated)	46	2	0	99*	4
CCn1c2ccccc2c2cc(NC(=O)CSc3nccc(=O)[nH]3)ccc21	-10	4	0	90*	0
COc1cc(/C=N/NC(=O)c2ccccc2Cl)ccc1Oc1ccc([N+](=O)[O-])cn1	-20	0	1	0	5
Cc1cc(NC(=O)Nc2cccc(C)c2C)no1	-5	1	2	1	17
CCNC(=O)/C=C1\NC(C)(C)Cc2c1ccc1ccccc21	7	0	0	100*	3
c1ccc(-c2nc(NCc3cccnc3)c3oc4ccccc4c3n2)cc1	72*	2	2	88*	6
SMILES	WT yeast gro inh	RAM inhibit	ABCB1 block	L major viab	ABCG2 block
C=CCc1cccc(CNc2nc3ccccc3n2CCC)c1O	59*	2	1	21	2
Cc1ccc(Cl)cc1N1CCN(CC(=O)NC2CCCc3ccccc32)CC1 (configuration not stated)	74*	1	0	4	1
COc1ccc(Cn2c(SCC#N)nc3ccc(N4CCOCC4)cc3c2=O)cc1	-4	6	2	-2	9
CCCCC(=O)Nc1cc(C(=O)NCCc2ccccc2)ccc1Cl	28	1	1	3	7
CCOc1ccc(NC(=O)CSc2nnc(CCNC(=O)c3ccc(OC)cc3)n2C)cc1	11	2	0	-3	0
O=S(=O)(Nc1ccc2c(c1)nc1n2CCN(Cc2ccccc2)C1)c1ccc(Cl)cc1	10	1	0	97*	34
Cc1csc(NC(=O)c2cc3c(s2)CCCC3)n1	41	-1	1	96*	31
O=C(CCN1CCCCCC1)c1ccccc1	6	1	0	88*	1
O=C1CCc2cc(S(=O)(=O)N3CCN(Cc4ccc5c(c4)OCO5)CC3)ccc2N1	-16	1	-1	-1	5
O=C(c1ccccc1)c1cn[nH]c1-c1ccccc1O	-16	0	1	-1	2
Cc1cc(C)nc(-n2nc(C)cc2NC(=O)c2cccc(S(=O)(=O)N3CCCCC3)c2)n1	3	0	15	72*	31
COc1cc(C(=O)O/N=C2/C=C(C)C(=O)C=C2C)cc(OC)c1OC	-23	2	1	93*	16
Cc1c(N=Cc2ccc(Br)s2)cccc1[N+](=O)[O-]	-15	0	0	-3	3
O=C(O)CC1NC(=O)N(C2CCCCC2)C1=O (configuration not stated)	-1	1	0	-9	2
COc1ccc(N2CCN(CC(O)COc3ccccc3[N+](=O)[O-])CC2)cc1 (configuration not stated)	-3	0	10	92*	25
Cc1ccc(S(=O)(=O)N2CCN(c3ccc4nnc(-c5ccccc5)n4n3)CC2)cc1	32	5	1	75*	-1
Cc1ccc(NC(=O)CN(c2ccc(Cl)cc2)S(=O)(=O)c2cc([N+](=O)[O-])ccc2Cl)cc1	30	4	0	59*	1
COc1ccc(OCCC(=O)OCC(=O)NCCc2ccccc2)cc1	-12	2	0	-7	13
COc1cccc(C(=O)/C=C2\Sc3ccccc3N2C)c1	21	2	0	17	21
CCOC(=O)C1CCN(c2ccc([N+](=O)[O-])cc2)CC1	-26	1	0	-6	0
CCOC(=O)N1CCN(C(=O)CSCc2ccc(Cl)cc2)CC1	-1	1	0	-4	0
O=C(O)CSCCOc1ccc(OCCSCC(=O)O)cc1	0	0	0	-6	2
CC(=O)N1NC(=Nc2ccccc2)SC1(C)C	0	0	1	2	3
